Measured values: ChEMBL document CHEMBL4689842, “EUbOPEN Chemogenomics Library wave 1” (2021)
Where “and” joins values, the source holds several entries; their conditions need not be identical. Equal values may be shown once.

Assays:
Assay type in all cases: toxicity, cell-based
Fibroblast [1] = experiment: Incucyte cell viability with human fibroblast; conditions: 10 µM, compound concentration 10 uM; further: filed as whole numbers so only -1 and 0 and 1 occur
U2OS [2] = experiment: Incucyte cell viability with U2OS; conditions: human, 10 µM, compound concentration 10 uM; further: filed as whole numbers so only -1 and 0 and 1 occur
HEK-293T [3] = experiment: Multiplex assay against HEK293T; conditions: human, 10 µM, compound concentration 10 uM;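 on Population Tubulin-Different-Phenotype (%): share of the cells with healthy nuclei that show this phenotype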
Method in brief: (§1)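 Compound was added to live cells that had been stained at seeding with Hoechst33342, BioTracker Green Microtubule Cytoskeleton Dye, MitoTracker Red and Annexin V Alexa Fluor 680, and imaging followed on a CQ1 microscope at 37°C and 5% CO2. CellPathfinder machine-learning gating divided cells into Hoechst high-intensity objects or normal cells, normal cells into healthy, pyknosed or fragmented nuclei, and pyknosed cells into mitotic or apoptotic. Tubulin, mitochondrial-mass and membrane-permeability phenotypes are per cents of healthy-nucleus cells.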

HEK-293T [4] = experiment: Incucyte cell viability with HEK293T; conditions: human, 10 µM, compound concentration 10 uM; further: filed as whole numbers so only -1 and 0 and 1 occur
U2OS [5] = experiment: Multiplex assay against U2OS; conditions: human, 10 µM, compound concentration 10 uM; method in brief: as §1
Fibroblast [6] = experiment: Multiplex assay against human fibroblast; conditions: 10 µM, compound concentration 10 uM; method in brief: as §1
[7] = 0 h, replicate number 1, timepoint 0 hours
[8] = 12 h, replicate number 1, timepoint 12 hours
[9] = 18 h, replicate number 1, timepoint 18 hours
[10] = 24 h, replicate number 1, timepoint 24 hours

`CN1CCN(Cc2ccc(-c3cnc4[nH]cc(-c5ccc6[nH]ccc6c5)c4c3)cc2)CC1` was tested, and the “Growth Rate” value (Fibroblast [1]; [7]) was 0, the “Growth Rate” value (Fibroblast [1]; [8]) was 0 and the “Growth Rate” value (Fibroblast [1]; [9]) was 0. For the same compound, the “Growth Rate” value (Fibroblast [1]; [10]) was 0, the “Growth Rate” value (U2OS [2]; 0 h, replicate number 2, timepoint 0 hours) was 0 and the “Growth Rate” value (U2OS [2]; [8]) was 1. The “Growth Rate” value (U2OS [2]; [9]) was 0, the “Growth Rate” value (U2OS [2]; [10]) was 0 and the “Population Fragmented Nuclei (%)” value (HEK-293T [3]; 12 h, replicate 1) was 11% and 13% and 21%. For the same compound, the “Population Hoechst High Intensity Objects (%)” value (HEK-293T [3]; 12 h, replicate 1) was 16% and 24% and 18%, the “Population Membrane Permeable-Phenotype (%)” value (HEK-293T [3]; 12 h, replicate 1) was 20% and 12% and 28% and the “Population Normal (%)” value (HEK-293T [3]; 12 h, replicate 1) was 83% and 75% and 81%. The “Population Pyknosed Nuclei (%)” value (HEK-293T [3]; 12 h, replicate 1) was 59% and 81%, the “Population Membrane Permeable-Phenotype (%)” value (HEK-293T [3]; 12 h, replicate 2) was 0% and 15% and the “Population Normal (%)” value (HEK-293T [3]; 12 h, replicate 2) was 87% and 97%. The “Population Tubulin-Different-Phenotype (%)” value (HEK-293T [3]; 12 h, replicate 2) was 66% and 53% and 95%, the “Population Fragmented Nuclei (%)” value (HEK-293T [3]; 24 h, replicate 1) was 16% and the “Population Hoechst High Intensity Objects (%)” value (HEK-293T [3]; 24 h, replicate 1) was 29% and 32% and 15%. For the same compound, the “Population Membrane Permeable-Phenotype (%)” value (HEK-293T [3]; 24 h, replicate 1) was 11% and 15%, the “Population Normal (%)” value (HEK-293T [3]; 24 h, replicate 1) was 70% and 67% and 84% and the “Population Membrane Permeable-Phenotype (%)” value (HEK-293T [3]; 24 h, replicate 2) was 0% and 8% and 9%. For the same compound, the “Population Normal (%)” value (HEK-293T [3]; 24 h, replicate 2) was 78% and 93%, the “Population Apoptotic (%)” value (HEK-293T [3]; 48 h, replicate 1) was 90% and the “Population Fragmented Nuclei (%)” value (HEK-293T [3]; 48 h, replicate 1) was 29%. The “Population Healthy Nuclei (%)” value (HEK-293T [3]; 48 h, replicate 1) was 3%, the “Population Hoechst High Intensity Objects (%)” value (HEK-293T [3]; 48 h, replicate 1) was 31% and the “Population Membrane Permeable-Phenotype (%)” value (HEK-293T [3]; 48 h, replicate 1) was 0%. The “Population Mitotic Cells (%)” value (HEK-293T [3]; 48 h, replicate 1) was 9%, the “Population Normal (%)” value (HEK-293T [3]; 48 h, replicate 1) was 68% and the “Population Pyknosed Nuclei (%)” value (HEK-293T [3]; 48 h, replicate 1) was 66%. For the same compound, the “Population Tubulin-Different-Phenotype (%)” value (HEK-293T [3]; 48 h, replicate 1) was 80%, the “Total Cell Count” value (HEK-293T [3]; 48 h, replicate 1) was 216 and the “Population Apoptotic (%)” value (HEK-293T [3]; 48 h, replicate 2) was 96%. The “Population Fragmented Nuclei (%)” value (HEK-293T [3]; 48 h, replicate 2) was 17%, the “Population Healthy Nuclei (%)” value (HEK-293T [3]; 48 h, replicate 2) was 7% and the “Population Hoechst High Intensity Objects (%)” value (HEK-293T [3]; 48 h, replicate 2) was 18%. The “Population Membrane Permeable-Phenotype (%)” value (HEK-293T [3]; 48 h, replicate 2) was 22%, the “Population Mitochondria Different-Phenotype (%)” value (HEK-293T [3]; 48 h, replicate 2) was 100% and the “Population Mitotic Cells (%)” value (HEK-293T [3]; 48 h, replicate 2) was 3%. For the same compound, the “Population Normal (%)” value (HEK-293T [3]; 48 h, replicate 2) was 81%, the “Population Pyknosed Nuclei (%)” value (HEK-293T [3]; 48 h, replicate 2) was 75% and the “Population Tubulin-Different-Phenotype (%)” value (HEK-293T [3]; 48 h, replicate 2) was 100%. For the same compound, the “Total Cell Count” value (HEK-293T [3]; 48 h, replicate 2) was 158, the “Growth Rate” value (HEK-293T [4]; [7]) was 0 and the “Growth Rate” value (HEK-293T [4]; 6 h, replicate number 2, timepoint 6 hours) was 0. For the same compound, the “Growth Rate” value (HEK-293T [4]; [8]) was 0, the “Growth Rate” value (HEK-293T [4]; [9]) was 0 and the “Growth Rate” value (HEK-293T [4]; [10]) was 0. For the same compound, the “Population Apoptotic (%)” value (U2OS [5]; 12 h, replicate 1) was 81% and 75%, the “Population Hoechst High Intensity Objects (%)” value (U2OS [5]; 12 h, replicate 1) was 11% and 4% and 8% and the “Population Membrane Permeable-Phenotype (%)” value (U2OS [5]; 12 h, replicate 1) was 87% and 74% and 69%. The “Population Mitochondria Different-Phenotype (%)” value (U2OS [5]; 12 h, replicate 1) was 64% and 37%, the “Population Mitotic Cells (%)” value (U2OS [5]; 12 h, replicate 1) was 18% and 24% and 25% and the “Population Normal (%)” value (U2OS [5]; 12 h, replicate 1) was 88% and 95% and 91%. For the same compound, the “Total Cell Count” value (U2OS [5]; 12 h, replicate 1) was 171 and 167 and 190, the “Population Fragmented Nuclei (%)” value (U2OS [5]; 12 h, replicate 2) was 17% and 14% and 13% and the “Population Hoechst High Intensity Objects (%)” value (U2OS [5]; 12 h, replicate 2) was 6% and 15%. For the same compound, the “Population Membrane Permeable-Phenotype (%)” value (U2OS [5]; 12 h, replicate 2) was 40% and 72% and 63%, the “Population Mitochondria Different-Phenotype (%)” value (U2OS [5]; 12 h, replicate 2) was 100% and 96% and 36% and the “Population Normal (%)” value (U2OS [5]; 12 h, replicate 2) was 94% and 84%. The “Total Cell Count” value (U2OS [5]; 12 h, replicate 2) was 76 and 116 and 120, the “Population Apoptotic (%)” value (U2OS [5]; 24 h, replicate 1) was 98% and 93% and 64% and the “Population Membrane Permeable-Phenotype (%)” value (U2OS [5]; 24 h, replicate 1) was 100% and 90% and 39%. The “Population Normal (%)” value (U2OS [5]; 24 h, replicate 1) was 90% and 76% and 93%, the “Total Cell Count” value (U2OS [5]; 24 h, replicate 1) was 166 and 199 and 279 and the “Population Apoptotic (%)” value (U2OS [5]; 24 h, replicate 2) was 95% and 100% and 66%. For the same compound, the “Population Membrane Permeable-Phenotype (%)” value (U2OS [5]; 24 h, replicate 2) was 40%, the “Population Mitochondria Different-Phenotype (%)” value (U2OS [5]; 24 h, replicate 2) was 39% and the “Population Normal (%)” value (U2OS [5]; 24 h, replicate 2) was 81% and 66% and 89%. For the same compound, the “Population Tubulin-Different-Phenotype (%)” value (U2OS [5]; 24 h, replicate 2) was 18%, the “Total Cell Count” value (U2OS [5]; 24 h, replicate 2) was 122 and 91 and 140 and the “Population Apoptotic (%)” value (U2OS [5]; 48 h, replicate 1) was 100%. The “Population Fragmented Nuclei (%)” value (U2OS [5]; 48 h, replicate 1) was 31%, the “Population Healthy Nuclei (%)” value (U2OS [5]; 48 h, replicate 1) was 2% and the “Population Hoechst High Intensity Objects (%)” value (U2OS [5]; 48 h, replicate 1) was 14%. For the same compound, the “Population Membrane Permeable-Phenotype (%)” value (U2OS [5]; 48 h, replicate 1) was 66%, the “Population Mitochondria Different-Phenotype (%)” value (U2OS [5]; 48 h, replicate 1) was 100% and the “Population Mitotic Cells (%)” value (U2OS [5]; 48 h, replicate 1) was 0%. For the same compound, the “Population Normal (%)” value (U2OS [5]; 48 h, replicate 1) was 85%, the “Population Pyknosed Nuclei (%)” value (U2OS [5]; 48 h, replicate 1) was 66% and the “Population Tubulin-Different-Phenotype (%)” value (U2OS [5]; 48 h, replicate 1) was 100%. The “Total Cell Count” value (U2OS [5]; 48 h, replicate 1) was 148, the “Population Fragmented Nuclei (%)” value (U2OS [5]; 48 h, replicate 2) was 8% and the “Population Healthy Nuclei (%)” value (U2OS [5]; 48 h, replicate 2) was 64%. The “Population Hoechst High Intensity Objects (%)” value (U2OS [5]; 48 h, replicate 2) was 24%, the “Population Membrane Permeable-Phenotype (%)” value (U2OS [5]; 48 h, replicate 2) was 100% and the “Population Normal (%)” value (U2OS [5]; 48 h, replicate 2) was 75%. The “Population Pyknosed Nuclei (%)” value (U2OS [5]; 48 h, replicate 2) was 27%, the “Population Tubulin-Different-Phenotype (%)” value (U2OS [5]; 48 h, replicate 2) was 95% and the “Total Cell Count” value (U2OS [5]; 48 h, replicate 2) was 80. The “Population Apoptotic (%)” value (Fibroblast [6]; 12 h, replicate 1) was 47% and 85%, the “Population Fragmented Nuclei (%)” value (Fibroblast [6]; 12 h, replicate 1) was 27% and 39% and 35% and the “Population Hoechst High Intensity Objects (%)” value (Fibroblast [6]; 12 h, replicate 1) was 8% and 16% and 10%. For the same compound, the “Population Normal (%)” value (Fibroblast [6]; 12 h, replicate 1) was 91% and 83% and 89%, the “Total Cell Count” value (Fibroblast [6]; 12 h, replicate 1) was 208 and 291 and 107 and the “Population Apoptotic (%)” value (Fibroblast [6]; 12 h, replicate 2) was 50% and 73%. For the same compound, the “Population Mitotic Cells (%)” value (Fibroblast [6]; 12 h, replicate 2) was 50% and 26%, the “Population Normal (%)” value (Fibroblast [6]; 12 h, replicate 2) was 69% and 64% and 94% and the “Total Cell Count” value (Fibroblast [6]; 12 h, replicate 2) was 113 and 71 and 76. For the same compound, the “Population Apoptotic (%)” value (Fibroblast [6]; 24 h, replicate 1) was 73% and 68% and 81%, the “Population Fragmented Nuclei (%)” value (Fibroblast [6]; 24 h, replicate 1) was 50% and 59% and 47% and the “Population Hoechst High Intensity Objects (%)” value (Fibroblast [6]; 24 h, replicate 1) was 16% and 23% and 25%. The “Population Mitotic Cells (%)” value (Fibroblast [6]; 24 h, replicate 1) was 26% and 31% and 18%, the “Population Normal (%)” value (Fibroblast [6]; 24 h, replicate 1) was 83% and 76% and 75% and the “Population Apoptotic (%)” value (Fibroblast [6]; 24 h, replicate 2) was 50% and 100%. The “Population Healthy Nuclei (%)” value (Fibroblast [6]; 24 h, replicate 2) was 24% and 25% and 11%, the “Population Hoechst High Intensity Objects (%)” value (Fibroblast [6]; 24 h, replicate 2) was 26% and 33% and 52% and the “Population Normal (%)” value (Fibroblast [6]; 24 h, replicate 2) was 73% and 66% and 47%. The “Total Cell Count” value (Fibroblast [6]; 24 h, replicate 2) was 136 and 91 and 73, the “Population Fragmented Nuclei (%)” value (Fibroblast [6]; 48 h, replicate 1) was 75% and the “Population Healthy Nuclei (%)” value (Fibroblast [6]; 48 h, replicate 1) was 13%. For the same compound, the “Population Hoechst High Intensity Objects (%)” value (Fibroblast [6]; 48 h, replicate 1) was 28%, the “Population Membrane Permeable-Phenotype (%)” value (Fibroblast [6]; 48 h, replicate 1) was 41% and the “Population Normal (%)” value (Fibroblast [6]; 48 h, replicate 1) was 71%. For the same compound, the “Population Pyknosed Nuclei (%)” value (Fibroblast [6]; 48 h, replicate 1) was 10%, the “Population Tubulin-Different-Phenotype (%)” value (Fibroblast [6]; 48 h, replicate 1) was 58% and the “Total Cell Count” value (Fibroblast [6]; 48 h, replicate 1) was 121. For the same compound, the “Population Apoptotic (%)” value (Fibroblast [6]; 48 h, replicate 2) was 100%, the “Population Fragmented Nuclei (%)” value (Fibroblast [6]; 48 h, replicate 2) was 79% and the “Population Healthy Nuclei (%)” value (Fibroblast [6]; 48 h, replicate 2) was 11%. The “Population Hoechst High Intensity Objects (%)” value (Fibroblast [6]; 48 h, replicate 2) was 40%, the “Population Membrane Permeable-Phenotype (%)” value (Fibroblast [6]; 48 h, replicate 2) was 0% and the “Population Mitochondria Different-Phenotype (%)” value (Fibroblast [6]; 48 h, replicate 2) was 0%. The “Population Mitotic Cells (%)” value (Fibroblast [6]; 48 h, replicate 2) was 0%, the “Population Normal (%)” value (Fibroblast [6]; 48 h, replicate 2) was 59% and the “Population Pyknosed Nuclei (%)” value (Fibroblast [6]; 48 h, replicate 2) was 8%. For the same compound, the “Population Tubulin-Different-Phenotype (%)” value (Fibroblast [6]; 48 h, replicate 2) was 50% and the “Total Cell Count” value (Fibroblast [6]; 48 h, replicate 2) was 57.
